Bioassay records: PubChem BioAssay, several laboratories
Mot1-301 SUMO: yeast Mot1-301 growth rescue at high temperature, primary screen, SUMOylation pathway inhibitor project, S. cerevisiae, ATP luminescence, 38.5C; S. cerevisiae Mot1-301 growth rescue; percent above DMSO median, 100 means doubled; 320,000 compounds, 1% hits; growth rescue, % at 18.8 µM;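 active means every valid replicate shows activation above 250% relative to neutral control wells; inactive means the rest, any valid replicate at or below 250%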;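 further: OY570 slx delta 5 strain wells were the positive control but not used for scaling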
Efflux pump inh: inhibitors of Candida efflux pumps in yeast, primary screen, S. cerevisiae, Nile Red, multiplex. S. cerevisiae Candida pump triplex. inhibition, % at 10 µM. 330,000 compounds, 0.44% hits;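 active means plate passing quality check with inhibition over a set limit, or well fluorescence over plate mean plus 4 SD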;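 further: Nile Red retained in pooled yeast measured as flow cytometry median fluorescence; 0% = buffer negative control and 100% = Enniatin B positive control; higher means more Nile Red kept so more efflux inhibition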
Cardiac RTF inh: cardiac RTF calcium sensitivity inhibitors, primary screen, biochemical, IANBD-TnC fluorescence, EC70 calcium. Troponin I, cardiac muscle (Homo sapiens) + Troponin T, cardiac muscle (Homo sapiens) + …. IANBD-labeled cardiac RTF, Ca2+ fluorescence. inhibition, % at 7.15 µM. 340,000 compounds, 0.12% hits. AID 493244, 2011;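 active means inhibition above the mean inhibition of all tested compounds plus 3 SD, cut at about 17% in these data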;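 further: assay run at fixed EC70 calcium of 1.6 mM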
ARNT TACC3 PPI: disruptors of ARNT/TACC3 protein interaction, primary screen, biochemical, AlphaScreen, single concentration. Transforming acidic coiled-coil-containing protein 3 (Homo sapiens), Q9Y6A5. AlphaScreen His-ARNT PAS-B/GST-TACC3 binding, luminescence; TACC3 fragment carries E629A point mutation. inhibition, % at 9.99 µM. 390,000 compounds, 0.66% hits. AID 623870, 2012;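 active means mean inhibition of replicates at least 50% and at least half of replicates each reaching 50%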;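 further: 0% = complete ARNT plus TACC3 wells and 100% = ARNT alone without TACC3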
UCH37 inh: inhibitors of human UCH37 deubiquitinase, primary screen, biochemical, Ub-AMC cleavage, fluorescence; inhibition, % (test concentration not listed); 330,000 compounds, 0.33% hits; Ubiquitin carboxyl-terminal hydrolase isozyme L5 (Homo sapiens), Q9Y5K5; purified proteasome/UCH37;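 active means mean inhibition over replicate wells above about 20%, limit read from the data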;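 further: 0% = compound-free wells with enzyme and 100% = wells lacking proteasome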
Target sequence (Q9Y5K5 whole entry, looked up): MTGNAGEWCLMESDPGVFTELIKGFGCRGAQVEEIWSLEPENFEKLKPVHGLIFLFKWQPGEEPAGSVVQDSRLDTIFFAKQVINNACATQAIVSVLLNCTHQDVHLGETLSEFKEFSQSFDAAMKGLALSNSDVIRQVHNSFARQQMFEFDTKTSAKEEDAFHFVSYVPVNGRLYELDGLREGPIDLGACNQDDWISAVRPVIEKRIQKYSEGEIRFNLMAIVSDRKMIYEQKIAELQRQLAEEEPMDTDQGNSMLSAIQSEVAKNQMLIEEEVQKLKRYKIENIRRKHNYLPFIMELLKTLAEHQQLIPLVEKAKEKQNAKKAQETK
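assay system = human UCH37 enzyme supplied as purified proteasome complex | amount = proteasome at 0.15 nM in the dispensed enzyme solution | schedule = 30 min compound-proteasome preincubation then 25 min substrate reaction, room temperature | measured by = fluorescence, ex 355 nm, em 460 nm | benchmarks = no-proteasome wells (full inhibition) and compound-free wells (no inhibition)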
cardiac RTF act: cardiac RTF calcium sensitivity activators, primary screen, biochemical, IANBD-TnC fluorescence, EC20 calcium | IANBD-labeled TnC RTF fluorescence at EC20 calcium; 0% EC20 calcium, 100% full calcium | 340,000 compounds, 0.24% hits | activation, % at 7.2 µM | Troponin I, cardiac muscle (Homo sapiens) + Troponin T, cardiac muscle (Homo sapiens) + … | AID 493008, 2010;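 active means activation above the mean over all tested compounds plus 3 SD, cut at about 30% in these data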;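 further: rise in fluorescence read as greater calcium sensitivity of cardiac thin filaments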
ARNT Alpha ctr-1: AlphaScreen signal interference compounds, dose response, artefact control for ARNT-TACC3 interaction inhibitor project, biochemical, luminescence, cherry-pick. AC50, µM (series often up to 68 µM), for the others: at the highest dose activity change, negative = signal decrease. shares compounds with ARNT TACC3 PPI. 1,200 compounds, 50% hits. His-ARNT PASB-GST AlphaScreen artifact counter-screen. AID 651705, 2012;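 active means every separate test run was called active for a drop in luminescence, with AC50 within twice the top valid dose, actives reach about 71 µM in these data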
ARNT Alpha ctr-2: AlphaScreen signal interference by compounds, dose response, artefact control for ARNT/TACC3 disruptor project, biochemical, dual-tagged ARNT, dry powder; shares compounds with ARNT TACC3 PPI; Dual-tagged His-ARNT PASB-GST AlphaScreen artifact counter-screen; AC50, µM; 45 compounds, 70% hits; AID 720564, 2013;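 active means luminescence drop, with half-maximal potency fitted within twice the sample's top valid dose, cut at about 70 µM in these data; inactive means the rest, including signal moving the wrong way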
* hit, by the source's call. Hits are enriched below; roughly 2.1% of the tested compounds scored in any of these assays.

`O=C(Cn1cc(C=NNC(=O)c2cccc3ccccc23)c2ccccc21)Nc1ccc(F)cc1` gave UCH37 inh -73.2.
O=c1ccc(-c2ccc(S(=O)(=O)Nc3ccc(F)cc3)s2)n[nH]1 was read as Mot1-301 SUMO 0.5, Efflux pump inh 0.2, Cardiac RTF inh -12.6, ARNT TACC3 PPI 50.1*, UCH37 inh 2.9, cardiac RTF act -3.1 and ARNT Alpha ctr-1 -9.0%.
`O=C(Oc1c(CN2CCOCC2)cc(Cl)c2cccnc12)c1cccs1` gave Mot1-301 SUMO -22.8, Efflux pump inh 0.0, Cardiac RTF inh -8.1, ARNT TACC3 PPI 64.8*, UCH37 inh 5.6, cardiac RTF act 2.5 and ARNT Alpha ctr-1 -21.0%.
Screening O=C1C(Cc2cccc([N+](=O)[O-])c2)SC(=NN=Cc2ccco2)N1c1ccccc1 (centres undefined) returned UCH37 inh 2.0.
COc1ccccc1OCc1nc(C#N)c(NCCCn2ccnc2)o1 was read as Mot1-301 SUMO -2.4, Efflux pump inh 0.0, Cardiac RTF inh -5.2, ARNT TACC3 PPI 33.5*, UCH37 inh -0.1, cardiac RTF act -4.6 and ARNT Alpha ctr-1 -10.4%.
`CN(C)S(=O)(=O)c1cccc(NC(=O)CSc2cccc3cccnc23)c1` gave Mot1-301 SUMO 5.4, Efflux pump inh 0.1, Cardiac RTF inh 1.0, ARNT TACC3 PPI 64.5*, UCH37 inh -37.2, cardiac RTF act 6.9 and ARNT Alpha ctr-1 11.8µM*.
For O=C(Nc1ccc2c(c1)[C@H]1C[C@H](CC(=O)N3CCc4ccccc4C3)O[C@H](CO)[C@H]1O2)c1ccc2c(c1)OCO2 the results were ARNT TACC3 PPI 8.1.
Screening CC(C)CC(=O)NC(c1cccs1)c1ccc2cccnc2c1O (centres undefined) returned Mot1-301 SUMO -3.9, Efflux pump inh 0.0, Cardiac RTF inh 0.5, UCH37 inh -0.9, cardiac RTF act 1.2 and ARNT Alpha ctr-2 6.98*.
`COc1ccc(C=NNC(=O)c2ccccc2Cl)cc1CSc1nc2ccccc2s1` gave UCH37 inh 4.7.
`N=C1/C(=C/c2coc3ccccc3c2=O)C(=O)N=C2SC(c3ccco3)=NN12` gave Mot1-301 SUMO 8.9, Efflux pump inh 0.0 and UCH37 inh -14.0.
Screening COc1ccc(N2CCN(C(=O)c3ccncc3)CC2)cc1 returned Mot1-301 SUMO 4.7, Efflux pump inh 0.0, Cardiac RTF inh -3.6, ARNT TACC3 PPI 3.0, UCH37 inh 3.6 and cardiac RTF act 1.1.
Screening c1ccc(-c2nc(-c3ccncc3)n[nH]2)nc1 returned Mot1-301 SUMO -15.6, Efflux pump inh -0.2, Cardiac RTF inh -0.8, ARNT TACC3 PPI 69.7*, UCH37 inh 4.6, cardiac RTF act 1.3, ARNT Alpha ctr-1 22.9µM* and ARNT Alpha ctr-2 5.08*.
Screening Oc1ccc(CN2CCc3ccccc3C2)c2cccnc12 returned Mot1-301 SUMO -15.0, Efflux pump inh 0.4, Cardiac RTF inh -6.6, ARNT TACC3 PPI 67.0*, UCH37 inh 2.1, cardiac RTF act 3.2 and ARNT Alpha ctr-1 3.72µM*.
For Oc1ccc(CN2CCC(Cc3ccccc3)CC2)c2cccnc12 the results were UCH37 inh 1.3 and ARNT Alpha ctr-1 4.96µM*.
For Cc1ccc(S(=O)(=O)NN=Cc2cccc(OC3CSC3)c2)cc1 the results were UCH37 inh 0.7.
